Key:
Assay type in all cases: in vivo, mouse
[1] = tested on: athymic nude mice bearing U87MG human glioma xenografts; assay: Biodistribution in athymic nude mice bearing U87MG glioma xenografts; settings: average ± SD; for Brain uptake / Eyes uptake / Heart uptake / Intestine uptake / Kidney uptake / Liver uptake / Lungs uptake / Muscle uptake / Spleen uptake / Blood uptake / Tumor uptake: tail vein ~0.1 MBq; for Blood uptake: γ-counting; for Tumor uptake: U87MG glioma xenograft
Summary of the method: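 Tumour model: female athymic nu/nu mice, 4–5 weeks old, inoculated s.c. in the shoulder flank with 5 × 10^6 U87MG cells and used 4 weeks later (tumours 0.1–0.5 g; mice 20–25 g). Dosing: ~0.1 MBq radiotracer (~2 ng conjugate) in filtered saline. Groups of 5–8 killed at 5, 30, 60 and 120 min by pentobarbital overdose. Blood and organs washed, blotted, weighed and γ-counted as %ID/g.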

[2] = tested on: athymic nude mice bearing U87MG glioma xenografts; settings: 60 min p.i.
[3] = tested on: athymic nude mice bearing U87MG human glioma xenografts; assay: SPECT/CT imaging with SPECT quantification of tumor uptake; settings: U87MG glioma xenograft; ~37 MBq via tail vein; imaging at 60 min p.i.
Summary of the method: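 Imaging dose: ~37 MBq radiotracer (~0.8 µg conjugate) in 0.1 mL saline i.v.; mice imaged under isoflurane. SPECT: multi-pinhole collimator (0.6 mm), 75 projections per 30-min frame, 2 frames. CT: 45 kV, 500 µA, 2° intervals. Tumour ROIs drawn on CT; counts converted to activity via a standard curve from sources of known activity scanned the same way; expressed as %ID/cm3.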

[4] = tested on: athymic nude mice without tumors; assay: Metabolism study; settings: ~10 MBq via tail vein, n = 3, radio-HPLC
Summary of the method: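 Tumour-free athymic nude mice (n = 3), ~10 MBq radiotracer i.v. Urine (manual void): mixed 1:1 with 50% acetonitrile, spun at 8,000 rpm, supernatant 0.20 µm-filtered. Feces: homogenised, suspended in 20% acetonitrile, vortexed ~5 min, spun, filtered. Filtrates analysed by C18 HPLC at 2.5 mL/min on a 0.05% TFA water/acetonitrile gradient (10% to 30% B over 20 min).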

[5] = co-injection of excess RGD2 (350 µg/mouse or 14 mg/kg), n = 6

Q: For “[^99mTc(HYNIC-Galacto-RGD2)(tricine)(TPPTS)] (bicyclic or more) [^99mTc-Galacto-RGD2]”, which Tumor/Blood ratio ([1]; 5 min p.i., n = 5) is on record?
A: Its Tumor/Blood ratio is 9.43 ± 1.19.

Q: And the Tumor/Kidney ratio ([1]; 5 min p.i., n = 5)?
A: The Tumor/Kidney ratio was 0.52 ± 0.14.

Q: What about the Tumor/Liver ratio ([1]; 5 min p.i., n = 5) of the same substance?
A: Its Tumor/Liver ratio is 2.66 ± 0.51.

Q: And the Tumor/Lung ratio ([1]; 5 min p.i., n = 5)?
A: Its Tumor/Lung ratio is 1.90 ± 0.21.

Q: What about the Tumor/Muscle ratio ([1]; 5 min p.i., n = 5) of the same substance?
A: The Tumor/Muscle ratio was 3.98 ± 0.75.

Q: And the Brain uptake ([1]; 5 min p.i., n = 5)?
A: Its Brain uptake is 0.41 ± 0.10 %ID/g.

Q: What about the Eyes uptake ([1]; 5 min p.i., n = 5) of the same substance?
A: The Eyes uptake was 1.54 ± 0.49 %ID/g.

Q: And the Heart uptake ([1]; 5 min p.i., n = 5)?
A: Its Heart uptake is 2.36 ± 0.29 %ID/g.

Q: What about the Intestine uptake ([1]; 5 min p.i., n = 5) of the same substance?
A: Its Intestine uptake is 3.78 ± 0.52 %ID/g.

Q: And the Kidney uptake ([1]; 5 min p.i., n = 5)?
A: The Kidney uptake was 18.75 ± 2.79 %ID/g.

Q: What about the Liver uptake ([1]; 5 min p.i., n = 5) of the same substance?
A: The Liver uptake was 4.00 ±1.10 %ID/g.

Q: What about the Lungs uptake ([1]; 5 min p.i., n = 5) of the same substance?
A: Its Lungs uptake is 5.41 ± 0.58 %ID/g.

Q: And the Muscle uptake ([1]; 5 min p.i., n = 5)?
A: Its Muscle uptake is 2.73 ± 0.89 %ID/g.

Q: And the Spleen uptake ([1]; 5 min p.i., n = 5)?
A: The Spleen uptake was 2.97 ± 0.43 %ID/g.

Q: What about the Blood uptake ([1]; 5 min p.i., n = 5) of the same substance?
A: Its Blood uptake is 1.10 ± 0.16 %ID/g.

Q: What about the Tumor/Blood ratio ([1]; 30 min p.i., n = 5) of the same substance?
A: The Tumor/Blood ratio was 9.65 ± 2.03.

Q: What about the Tumor/Kidney ratio ([1]; 30 min p.i., n = 5) of the same substance?
A: Its Tumor/Kidney ratio is 0.61 ±0.12.

Q: What about the Tumor/Liver ratio ([1]; 30 min p.i., n = 5) of the same substance?
A: The Tumor/Liver ratio was 3.25 ± 0.85.

Q: And the Tumor/Lung ratio ([1]; 30 min p.i., n = 5)?
A: Its Tumor/Lung ratio is 2.19 ± 0.75.

Q: And the Tumor/Muscle ratio ([1]; 30 min p.i., n = 5)?
A: Its Tumor/Muscle ratio is 7.97 ± 2.53.

Q: What about the Brain uptake ([1]; 30 min p.i., n = 5) of the same substance?
A: The Brain uptake was 0.22 ± 0.06 %ID/g.

Q: And the Eyes uptake ([1]; 30 min p.i., n = 5)?
A: The Eyes uptake was 1.20 ± 0.50 %ID/g.

Q: What about the Heart uptake ([1]; 30 min p.i., n = 5) of the same substance?
A: Its Heart uptake is 1.65 ± 1.10 %ID/g.

Q: What about the Intestine uptake ([1]; 30 min p.i., n = 5) of the same substance?
A: Its Intestine uptake is 4.24 ± 1.54 %ID/g.

Q: What about the Kidney uptake ([1]; 30 min p.i., n = 5) of the same substance?
A: The Kidney uptake was 13.13 ± 4.75 %ID/g.

Q: And the Liver uptake ([1]; 30 min p.i., n = 5)?
A: The Liver uptake was 2.82 ± 1.25 %ID/g.

Q: And the Lungs uptake ([1]; 30 min p.i., n = 5)?
A: The Lungs uptake was 4.24 ± 1.71 %ID/g.

Q: What about the Muscle uptake ([1]; 30 min p.i., n = 5) of the same substance?
A: The Muscle uptake was 1.10 ± 0.25 %ID/g.

Q: And the Spleen uptake ([1]; 30 min p.i., n = 5)?
A: Its Spleen uptake is 2.53 ± 0.85 %ID/g.

Q: And the Blood uptake ([1]; 30 min p.i., n = 5)?
A: Its Blood uptake is 0.92 ± 0.33 %ID/g.

Q: What about the Tumor/Blood ratio ([1]; 60 min p.i., n = 8) of the same substance?
A: The Tumor/Blood ratio was 15.94 ± 8.85.

Q: What about the Tumor/Kidney ratio ([1]; 60 min p.i., n = 8) of the same substance?
A: Its Tumor/Kidney ratio is 0.79 ±0.40.

Q: What about the Tumor/Liver ratio ([1]; 60 min p.i., n = 8) of the same substance?
A: Its Tumor/Liver ratio is 3.05 ± 1.69.

Q: What about the Tumor/Lung ratio ([1]; 60 min p.i., n = 8) of the same substance?
A: The Tumor/Lung ratio was 2.73 ± 1.33.

Q: What about the Tumor/Muscle ratio ([1]; 60 min p.i., n = 8) of the same substance?
A: The Tumor/Muscle ratio was 9.40 ± 5.11.

Q: And the Brain uptake ([1]; 60 min p.i., n = 8)?
A: The Brain uptake was 0.35 ± 0.28 %ID/g.

Q: What about the Eyes uptake ([1]; 60 min p.i., n = 8) of the same substance?
A: The Eyes uptake was 0.81 ± 0.39 %ID/g.

Q: And the Heart uptake ([1]; 60 min p.i., n = 8)?
A: Its Heart uptake is 1.27 ± 0.61 %ID/g.

Q: What about the Intestine uptake ([1]; 60 min p.i., n = 8) of the same substance?
A: The Intestine uptake was 5.45 ± 1.47 %ID/g.

Q: What about the Kidney uptake ([1]; 60 min p.i., n = 8) of the same substance?
A: The Kidney uptake was 11.70 ± 4.06 %ID/g.

Q: And the Liver uptake ([1]; 60 min p.i., n = 8)?
A: Its Liver uptake is 3.07 ± 2.14 %ID/g.

Q: What about the Lungs uptake ([1]; 60 min p.i., n = 8) of the same substance?
A: Its Lungs uptake is 2.93 ± 0.94 %ID/g.

Q: What about the Muscle uptake ([1]; 60 min p.i., n = 8) of the same substance?
A: The Muscle uptake was 0.88 ± 0.34 %ID/g.

Q: What about the Spleen uptake ([1]; 60 min p.i., n = 8) of the same substance?
A: The Spleen uptake was 1.99 ± 0.71 %ID/g.

Q: What about the Blood uptake ([1]; 60 min p.i., n = 8) of the same substance?
A: Its Blood uptake is 0.56 ± 0.25 %ID/g.

Q: And the Tumor/Blood ratio ([1]; 120 min p.i., n = 8)?
A: The Tumor/Blood ratio was 26.48 ± 8.71.

Q: What about the Tumor/Kidney ratio ([1]; 120 min p.i., n = 8) of the same substance?
A: The Tumor/Kidney ratio was 0.89 ±0.48.

Q: What about the Tumor/Liver ratio ([1]; 120 min p.i., n = 8) of the same substance?
A: Its Tumor/Liver ratio is 4.03 ± 2.04.

Q: What about the Tumor/Lung ratio ([1]; 120 min p.i., n = 8) of the same substance?
A: Its Tumor/Lung ratio is 4.38 ± 1.34.

Q: And the Tumor/Muscle ratio ([1]; 120 min p.i., n = 8)?
A: Its Tumor/Muscle ratio is 12.91 ± 4.95.

Q: What about the Brain uptake ([1]; 120 min p.i., n = 8) of the same substance?
A: Its Brain uptake is 0.14 ± 0.12 %ID/g.

Q: And the Eyes uptake ([1]; 120 min p.i., n = 8)?
A: The Eyes uptake was 0.52 ± 0.15 %ID/g.

Q: What about the Heart uptake ([1]; 120 min p.i., n = 8) of the same substance?
A: The Heart uptake was 0.56 ± 0.08 %ID/g.

Q: What about the Intestine uptake ([1]; 120 min p.i., n = 8) of the same substance?
A: The Intestine uptake was 3.37 ± 1.32 %ID/g.

Q: What about the Kidney uptake ([1]; 120 min p.i., n = 8) of the same substance?
A: The Kidney uptake was 6.04 ± 1.92 %ID/g.

Q: And the Liver uptake ([1]; 120 min p.i., n = 8)?
A: The Liver uptake was 1.54 ±0.43 %ID/g.

Q: What about the Lungs uptake ([1]; 120 min p.i., n = 8) of the same substance?
A: The Lungs uptake was 1.31 ± 0.23 %ID/g.

Q: What about the Muscle uptake ([1]; 120 min p.i., n = 8) of the same substance?
A: The Muscle uptake was 0.47 ± 0.12 %ID/g.

Q: And the Spleen uptake ([1]; 120 min p.i., n = 8)?
A: Its Spleen uptake is 1.46 ± 0.26 %ID/g.

Q: What about the Blood uptake ([1]; 120 min p.i., n = 8) of the same substance?
A: Its Blood uptake is 0.22 ± 0.03 %ID/g.

Q: What about the Tumor uptake ([1]; 5 min p.i., n = 5) of the same substance?
A: Its Tumor uptake is 10.30 ± 1.67 %ID/g.

Q: What about the Tumor uptake ([1]; 30 min p.i., n = 5) of the same substance?
A: The Tumor uptake was 8.37 ± 2.13 %ID/g.

Q: And the Tumor uptake ([1]; 60 min p.i., n = 8)?
A: The Tumor uptake was 6.86 ± 1.33 %ID/g.

Q: And the Tumor uptake ([1]; 120 min p.i., n = 8)?
A: The Tumor uptake was 5.61 ± 1.52 %ID/g.

Q: What about the “Intestine uptake in the presence of RGD2” value [2, 5] of the same substance?
A: Its value is 1.82 ± 0.86 %ID/g.

Q: What about the “Lungs uptake in the presence of RGD2” value [2, 5] of the same substance?
A: The value was 1.52 ± 0.27 %ID/g.

Q: And the “Spleen uptake in the presence of RGD2” value [2, 5]?
A: The value was 0.65 ± 0.07 %ID/g.

Q: And the “Tumor uptake with RGD2” value ([2]; co-injection of excess RGD2 (350 µg/mouse or 14 mg/kg), n = 6, average ± SD)?
A: Its value is 1.48 ± 0.42 %ID/g.

Q: What about the “Reduction of liver uptake by co-injected excess RGD2” value ([2]; of its origin value) of the same substance?
A: The value was 50%.

Q: What about the “Reduction of lung uptake by co-injected excess RGD2” value ([2]; of its origin value) of the same substance?
A: Its value is 50%.

Q: What about the “Tumor uptake on the basis of SPECT quantification” value [3] of the same substance?
A: Its value is ~ 8.5 %ID/cm^3.

Q: What about the “Remained intact in the feces” value ([4]; feces at 2 h p.i.) of the same substance?
A: Its value is “More than 90%”.

Q: What about the “Metabolites in the urine” value ([4]; urine at 30 min and 120 min p.i.) of the same substance?
A: The value was “no metabolites detected”.

Source: publication PMC3946497 (Molecular pharmaceutics, 2013)
